The list is not random: actives were taken first. Their share in the collection is about 1.9%.
CHRM5 antagonist: antagonists of human muscarinic M5 receptor (CHRM5); P08912; CHO-hM5 cells, Fluo-8 calcium fluorescence, ACh EC80; inhibition, % at 3 µM; actives 0.59% (n = 360,000);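 active means inhibition above a per-plate cutoff, the mean of that plate's test compounds plus 3 SD, cut at about 27% in these data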
M4 ag: agonists of human muscarinic M4 receptor (CHRM4) | CHO-K1 hM4/Gqi5, Fluo-8 calcium fluorescence; vehicle 0%, full acetylcholine response 100% | activation, % at 3 µM | actives 0.14% (n = 360,000) | AID 624127 | P08173;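 active means activation above the run mean over all test wells plus 3 SD, cut at about 32% in these data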;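 further: peak over basal fluorescence ratio per well then scaled between controls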
Target sequence (P08173 whole entry, looked up): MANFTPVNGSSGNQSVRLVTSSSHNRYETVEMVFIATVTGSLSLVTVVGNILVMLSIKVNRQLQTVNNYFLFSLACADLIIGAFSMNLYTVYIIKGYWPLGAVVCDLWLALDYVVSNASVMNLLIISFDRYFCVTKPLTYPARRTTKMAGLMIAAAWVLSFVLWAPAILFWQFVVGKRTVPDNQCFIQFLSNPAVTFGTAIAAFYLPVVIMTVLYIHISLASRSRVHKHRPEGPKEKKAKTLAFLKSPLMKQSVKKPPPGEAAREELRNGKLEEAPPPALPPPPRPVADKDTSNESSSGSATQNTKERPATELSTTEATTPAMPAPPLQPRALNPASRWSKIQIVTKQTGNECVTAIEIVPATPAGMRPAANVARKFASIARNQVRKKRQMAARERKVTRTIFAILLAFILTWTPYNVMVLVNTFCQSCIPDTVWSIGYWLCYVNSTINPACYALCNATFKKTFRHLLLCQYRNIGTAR
CHRM4 PAM: CHRM4 positive allosteric modulation; CHO-K1 hM4/Gqi5, Fluo-8 calcium fluorescence, ACh EC20; 0% = ACh EC20, 100% = maximal ACh; activation, % at 3 µM; actives 0.4% (n = 360,000);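 active means activation above its plate's cutoff, the mean activation of sample wells plus 3 SD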
CHRM5 PAM: potentiates acetylcholine response at human M5 receptor. actives 0.3% (n = 360,000). AID 624038. activation, % at 3 µM. CHO-K1 hM5, Fluo-8 calcium, ACh EC20 PAM; 0% = ACh EC20, 100% = ACh EC100;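 active means activation above the run cutoff, the mean activation of all test compounds plus 3 SD, cut at about 18% in these data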
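Test system: CHO-K1 hM5 cells / Doses: single-point, 3 µM nominal / Times: Post-acetylcholine fluorescence recording 140 s / Technique: Fluo-8 calcium fluorescence / Measure: Max/basal fluorescence ratio as % of EC20–EC100 ACh window / Benchmarks: low control EC20 acetylcholine (0%), high control EC100 acetylcholine (100%) / Replicates: one well per compound, no replicates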
M4 antag: antagonists of human muscarinic M4 receptor (CHRM4). CHO-hM4 cells, ACh EC80, Fluo-8 calcium fluorescence. inhibition, % at 3 µM. actives 0.73% (n = 360,000);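 active means inhibition above its plate's cutoff, the mean inhibition of sample wells plus 3 SD, cut at about 27% in these data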
M5 ag: agonists of human muscarinic M5 receptor (CHRM5); P08912; CHO-K1 hM5 cells, Fluo-8 calcium fluorescence; 0% DMSO wells, 100% maximal acetylcholine response; activation, % at 3 µM; actives 0.19% (n = 360,000); AID 624037;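 active means activation above the run's mean over test compounds plus 3 SD, cut at about 23% in these data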;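 further: signal is peak over basal fluorescence ratio across the kinetic read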
Each line names hits and unclear results; the compound was inactive in the other large screens.

CC1(C)N=C(SCC(=O)Nc2ccc(Cl)cc2Cl)C(c2ccccc2)=N1	none
C=CCn1c(O)c(C2=c3ccccc3=NC2=O)c2ccccc21	M4 antag 50
Cc1ccc(NC(=O)CSc2nn(-c3ccccc3)c(=S)s2)cc1S(=O)(=O)N(C)C	CHRM5 antagonist 30
COC(=O)c1ccc(N2CCOCC2)c(NC(=O)Nc2cccc(OC)c2)c1	none
CCSc1nnc(N2C(=O)c3ccc(C(=O)c4ccc(C(=O)O)cc4)cc3C2=O)s1	none
CCc1nnc(NC(=O)C2CCCN2C(=O)Nc2ccc(Cl)cc2)s1 (stereo not drawn)	none
CSC(=S)N/N=C/c1ccc(N(C)C)cc1	none
CCCC(=O)Nc1nnc(SCC(=O)Nc2ccc(OCC)cc2)s1	none
O=C(Nc1ccccc1Cl)N1CCCN(c2nc(-c3ccccc3)ns2)CC1	none
Cc1ccc([N+](=O)[O-])c(OCCCN2CCC(Cc3ccccc3)CC2)c1	M4 ag 39
CCOc1ccccc1NC(=O)C(NCC1(N2CCCCC2)CCCCC1)c1ccccc1 (stereo not drawn)	none
Cc1cccc(C)c1NC(=O)C(c1ccc(C#N)cc1)n1c(=O)c(-c2cc3ccccc3[nH]2)nc2ccccc21 (stereo not drawn)	none
CC1(C(=O)Nc2ccc(F)c(Cl)c2)Cc2c(-c3ccc(C(N)=O)cc3)ccnc2O1 (stereo not drawn)	none
CC1(C)[C@H]2CC=C(CN3CCC(N4CCC(C(=O)N5CCCC5)CC4)CC3)[C@@H]1C2	M4 antag 56
O=S(=O)(NNc1ccc(F)cc1F)c1cccc(Cl)c1	M4 antag 67
Cc1ccc(S(=O)(=O)N2CCOCC2)cc1C(=O)N1C(=O)c2cccc(N)c2C1=O	CHRM4 PAM 27
CCCCNc1c(-c2cccc(-c3ccc(OC)cc3)c2)nc2cc(C)ccn12	CHRM5 antagonist 27.8, M4 antag 41.5
c1ccc(C(CN2CCOCC2)c2ccccc2)cc1	CHRM5 antagonist 99
O=C(Nc1nnc([C@@H]2C[C@H](O)[C@@H](CO)O2)s1)Nc1ccccc1F	none
COc1ccc(C(C)NC(=O)Cc2ccc(Br)cc2)cc1 (stereo not drawn)	M4 ag 37.3
COCCC(C(=O)Oc1c(C(C)(C)C)cc(C)cc1C(C)(C)C)c1ccccc1 (stereo not drawn)	none
Cc1[nH]c2ccccc2c1/C=N/Nc1ccc([N+](=O)[O-])cc1	CHRM5 antagonist 31
CC(=O)Nc1ccc(C(=O)Nc2cc(C)on2)cc1	M4 antag 28
COC(=O)c1cc(S(=O)(=O)N2CCOCC2)ccc1Sc1ccccc1N	CHRM4 PAM 22
Cn1c(N)c(C(=O)COC(=O)/C=C/c2ccc(Cl)cc2Cl)c(=O)n(C)c1=O	none
O=C(NC(=S)NNC(=O)c1cccs1)c1ccccc1	CHRM5 antagonist 27
O=c1cc2oc3cc(O)c(O)cc3c(-c3ccccc3O)c-2cc1O	none
CCOc1ccc(/C=C/C(=O)Nc2ccccc2C(F)(F)F)cc1	none
CC[N+](CC)(CC)CCC(O)(c1ccccc1)C1CCCCC1 (stereo not drawn)	CHRM5 antagonist 99, M4 antag 99
C=CCNC(=O)CSc1nnc(-c2ccccn2)n1Cc1ccccc1	CHRM5 PAM 22
Cc1oc(S(=O)(=O)N2CCCCC2)cc1NC(=O)Nc1ccc(Cl)cc1	CHRM5 antagonist 31.7
Cc1cccc(N2CC(O)(c3cccs3)[N+]3=C2CCCC3)c1C (stereo not drawn)	M4 antag 30
Cc1noc(C)c1COc1ccc(CC(=O)NCCc2ccccn2)cc1	none
O=C(O)c1cc(Cl)ccc1-c1ccc(/C=C/c2cc(C(F)(F)F)[nH]c(=O)n2)o1	M4 ag 39, M5 ag 42
O=C(Nc1ccc(NC(=O)c2ccco2)nc1)c1cccnc1	CHRM4 PAM 21
CCCS(=O)(=O)NC(=O)C1(C)CCCN(C(=O)c2ccc(OC)cc2OC)C1 (stereo not drawn)	none
Cc1ccccc1/C=N/NC(=O)Cn1nnc(N)n1	none
Nc1sccc1C(=O)NCc1ccccc1	none
COc1cc(NC(=O)CNc2cccc(S(=O)(=O)N3CCOCC3)c2)cc(OC)c1	none
CCOc1ccc(OCCC(=O)OCC(=O)NC2CCCC2)cc1	none
CCOC(=O)C1CCN(S(=O)(=O)c2ccc3c(c2)CCN3C(C)=O)CC1	CHRM5 antagonist 31.8
O=C(COC(=O)COc1ccc(Cl)cc1)NC1CCCC1	none
COc1ccc(C2c3[nH]c4ccccc4c3C[C@H]3C(=O)N(C4CCN(Cc5ccccc5)CC4)CC(=O)N23)c(OC)c1 (stereo partly drawn)	M4 antag 27
CCc1ccc2c(c1)cc(CN(C(=S)Nc1ccccc1)C1CC1)c1nnnn12	CHRM4 PAM 32.4
CCOC(=O)CN1C(=O)C2(OCCCO2)c2cc(Br)ccc21	none
NS(=O)(=O)c1ccc(Nc2nc(-c3ccc4ccccc4c3)cs2)cc1	M4 antag 37
COc1ccc(-c2cc(C(=O)N3CCN(c4ccccc4F)CC3)c3ccccc3n2)c(OC)c1	CHRM5 antagonist 36
O=C1N=c2ccccc2=C1c1sc(NS(=O)(=O)Cc2ccccc2)nc1O	none
CC(C)NC(=O)N1c2ccccc2Sc2ccccc21	none
Nc1nc(Nc2ccccc2F)nc(NCc2ccccc2)c1[N+](=O)[O-]	CHRM5 PAM 19
[O-][n+]1ccc(C(O)c2ccccc2)cc1 (stereo not drawn)	none
C[C@@H]1CN([C@H](C)CO)C(=O)CCCn2nncc2CO[C@H]1CN(C)S(C)(=O)=O	M4 antag 101
O=C(COc1cccc(Cl)c1)NNC(=S)Nc1ccccc1	none
O=C(CCCN1CCN(c2ccccc2)CC1)c1ccc(F)cc1	none
COc1ccc2sc(-c3ccc(S(C)(=O)=O)cc3)c(C#CCO)c2c1	none
COc1cccc(C(=O)NC2CC(C)(C)Cc3c2cnn3-c2cccc(F)c2)c1OC (stereo not drawn)	CHRM5 antagonist 28
O=C(CSc1nnnn1-c1cccc2ccccc12)Nc1ccc(C(=O)O)cc1	none
COc1ccc(C(=O)Nc2ccnn2C2CCN(C(=O)C3CCOC3)CC2)cc1 (stereo not drawn)	none
CC(C)N(Cc1nccn1C)C(=O)c1cc(COc2ccc(F)cc2Cl)on1	CHRM5 antagonist 31
COc1cc(OC)c(NC(=O)CN(C)S(=O)(=O)c2ccc(-c3ccc(=O)[nH]n3)s2)cc1Cl	none
Nc1nc2ccccc2cc1C(=O)NCCCCc1ccccc1	CHRM5 antagonist 28
CCC(C(=O)NC1CCCC1)n1c2ccccc2c2nc(=O)cc(C)n21 (stereo not drawn)	none
O=C(CN(Cc1ccco1)C(=O)c1ccc(F)cc1F)Nc1ccccc1C(F)(F)F	CHRM4 PAM 23
CC(c1ccccc1)N(CCC(c1ccccc1)C1CCOC(C)(C)C1)C(=O)c1ccco1 (stereo not drawn)	CHRM5 antagonist 29.9
CN1C(=O)/C(=C\c2ccc(N(C)C)cc2)OC1=S	M5 ag 96

Source: PubChem (The Scripps Research Institute Molecular Screening Center)
